High-throughput results deposited in PubChem BioAssay by several laboratories.
LEDGF integ inh: blocks HIV-1 LEDGF/p75-dependent DNA integration; TR-FRET IN-LEDGF/p75 DNA integration, Eu/Cy5; inhibition, % at 3.7 µM; 370,000 compounds, 0.64% hits; AID 743269;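 active means inhibition above the screen-wide mean plus 3 SD, cut at about 13% in these data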;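 further: signal is the Cy5 over europium emission ratio at 671 and 618 nm; 0% = plate median of compound wells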
NSD2 inh: blocks human histone methyltransferase NSD2; NSD2 peptide methylation, AlphaScreen, 120 min; inhibition, % at 12.5 µM; 310,000 compounds, 0.54% hits; AID 743445; in the data active means inhibition above about 50%
MBD2 inh: blocks human MBD2 binding to methylated DNA; Q9UBB5; TR-FRET, MBD2 binding to methylated oligonucleotide; inhibition, % at 4.4 µM; 370,000 compounds, 0.31% hits; in the data active means inhibition above about 13%
Casp6 inh: blocks human caspase-6 cleavage activity; purified caspase-6, Z-VEID-R110 cleavage fluorescence; inhibition, % at 12.5 µM; 350,000 compounds, 0.53% hits;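 active means mean inhibition across replicates at least about 35%, with every replicate also reaching that limit, limit read from the data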;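 further: 0% = median of neutral control wells and 100% = no fluorescence left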
UHRF1 binding: blocks human UHRF1 binding to methylated DNA | inhibition, % at 4.4 µM | 370,000 compounds, 0.75% hits | Q96T88 | UHRF1 binding to methylated oligo, TR-FRET; in the data active means inhibition above about 21%;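 further: UHRF1 SRA domain binding a hemimethylated CpG hairpin DNA probe; 0% = median of test compound wells and 100% = reference inhibitor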
Target sequence (Q96T88 whole entry, looked up, the tested form may be a part): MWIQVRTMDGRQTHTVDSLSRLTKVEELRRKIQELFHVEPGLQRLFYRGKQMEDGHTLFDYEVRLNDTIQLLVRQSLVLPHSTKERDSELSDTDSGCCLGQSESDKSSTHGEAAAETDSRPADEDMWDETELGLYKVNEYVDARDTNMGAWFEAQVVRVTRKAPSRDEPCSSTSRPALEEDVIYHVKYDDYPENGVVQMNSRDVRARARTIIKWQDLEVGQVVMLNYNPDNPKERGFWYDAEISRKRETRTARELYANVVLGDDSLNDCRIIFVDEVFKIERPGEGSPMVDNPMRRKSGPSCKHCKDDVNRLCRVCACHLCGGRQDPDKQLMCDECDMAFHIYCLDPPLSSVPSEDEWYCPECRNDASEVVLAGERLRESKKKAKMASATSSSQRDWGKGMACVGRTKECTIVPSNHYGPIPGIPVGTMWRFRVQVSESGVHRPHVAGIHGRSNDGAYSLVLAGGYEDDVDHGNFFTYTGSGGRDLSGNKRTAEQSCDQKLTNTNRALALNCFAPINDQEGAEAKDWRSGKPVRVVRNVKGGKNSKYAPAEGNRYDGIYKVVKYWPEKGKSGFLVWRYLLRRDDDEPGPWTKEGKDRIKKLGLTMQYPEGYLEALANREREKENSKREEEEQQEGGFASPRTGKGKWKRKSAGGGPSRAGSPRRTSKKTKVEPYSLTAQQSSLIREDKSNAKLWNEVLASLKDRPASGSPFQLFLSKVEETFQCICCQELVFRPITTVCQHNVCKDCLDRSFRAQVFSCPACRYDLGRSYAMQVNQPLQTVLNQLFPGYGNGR
TDP2 inh: TDP2 (human) inhibition, absorbance primary screen | O95551 | recombinant TDP2, T5PNP hydrolysis, p-nitrophenol absorbance 415 nm | 370,000 compounds, 0.34% hits | inhibition, % at 12.8 µM;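 active means inhibition above the mean of all tested compounds plus 3 SD, set per campaign, cut at about 25% in these data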;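 further: 0% = DMSO with enzyme and 100% = buffer with substrate but no TDP2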
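System – recombinant human TDP2 · Amount – 120 nM TDP2 per well · Buffer or medium – Mg2+-containing Tris-HCl buffer, pH 7.5 · Reagent – T5PNP substrate, 5 mM · Dosing – 12.8 µM single point, 1% DMSO · Incubation – 2 h at 37 °C · Measured by – epi absorbance · Read-out basis – percent inhibition · Benchmarks – high control without enzyme, low control DMSO plus TDP2 · Repeats – singlicate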
AlphaScreen art: AlphaScreen assay artifact in NSD2 counter-screen; AID 1053174; shares compounds with NSD2 inh; 1,500 compounds, 9.4% hits; AlphaScreen artifact counterscreen, preloaded methylated H4 peptide; AC35, µM (titrated, usually from 10 µM), for the others: top-dose activity change, negative = signal loss; call rule not given here
An asterisk follows results filed as active; . = no result given. In the library only some 1.8% were active in any assay of this set; here they are far more common.

SMILES	LEDGF integ inh	NSD2 inh	MBD2 inh	Casp6 inh	UHRF1 binding	TDP2 inh	AlphaScreen art
CCOc1cc(C(=O)NCC(=O)N2CCC3(CC2)NCCc2[nH]cnc23)cc(OCC)c1OCC	4	56*	-8	-1	-4	12	0%
O=c1[nH]c2ccccc2c2nc3ccccn3c12	1	.	-1	.	-2	-1	.
Clc1cccc(Cc2c(-c3cccc(Br)c3)nc3ccc(Cl)cn23)c1	3	.	-3	-1	2	-6	.
O=C(CSc1nnc2ccccn12)NNC(=O)c1ccc([N+](=O)[O-])cc1	-1	86*	0	-1	0	10	-4%
O=C(O)CCCCCn1c(SCC(=O)c2ccc(O)c(O)c2)nc2ccsc2c1=O	6	91*	1	.	7	-5	-14%
O=C(NCCCn1ccnc1)C1CCN(S(=O)(=O)c2ccc(F)cc2)CC1	-3	57*	2	-13	-1	2	-2%
Cc1noc(C)c1NC(=O)Nc1ccc2c(c1)C(=O)N([C@H](C)CO)C[C@@H](C)[C@@H](CN(C)Cc1ccncc1)O2	.	.	.	-1	.	.	.
N#Cc1nc(-c2ccc(F)cc2)oc1NCc1ccco1	7	-1	3	2	1	1	.
COc1ccc(S(=O)(=O)Nc2ccc3c(c2)C(=O)N([C@@H](C)CO)C[C@H](C)[C@H](CN(C)C(=O)c2ccccc2)OCCCC[C@@H](C)O3)cc1	.	.	.	-3	.	.	.
CC(C)NC(=O)N(C)C[C@@H]1Oc2ccc(NS(=O)(=O)c3ccc(Cl)cc3)cc2CC(=O)N([C@H](C)CO)C[C@H]1C	.	.	.	-1	.	.	.
Cc1ccc(S(=O)(=O)N2CCCC(N3CCOCC3)C2)cc1Cl (stereo not drawn)	-3	53*	6	-1	1	-16	1%
CCOC(=O)c1ccc2nc(C)c(C)nc2c1	-2	5	2	-3	0	8	.
CCN(CC)CCNC(=O)c1ccc(N2CCCCC2)c(NS(=O)(=O)c2ccc(C)cc2)c1	-6	28	4	.	8	5	.
CCOC(=O)CC(NS(=O)(=O)c1ccc(OC)c(OC)c1)c1cccc([N+](=O)[O-])c1 (stereo not drawn)	6	0	1	4	0	-6	.
Cc1ccc(S(=O)(=O)N(C)CC(=O)NCCCn2ccnc2)cc1	1	115*	1	-6	0	11	-4%
Cc1cc(C)c(NC(=O)C2CC(=O)N(c3ccc4c(c3)OCCO4)C2)c(C)c1 (stereo not drawn)	-1	106*	3	.	-4	5	-4%
O=C(NCc1ccccc1)C(c1cccc2ccccc12)n1c(=O)c(-c2ccccc2)nc2ccccc21 (stereo not drawn)	-1	-1	7	-3	3	6	.
CC1(C)CN(c2cccc(C#N)c2)C1=O	1	56*	-2	-1	0	-1	-3%
COc1ccc(S(=O)(=O)N(C)C[C@H]2Oc3c(NC(=O)c4ccc(-c5nccs5)cc4)cccc3C(=O)N([C@@H](C)CO)C[C@@H]2C)cc1	.	.	.	1	.	.	.
CN1C(=O)c2cc(NS(=O)(=O)CC(F)(F)F)ccc2OC[C@H]2O[C@@H](CC(=O)Nc3cccc(F)c3)CC[C@@H]21	.	.	.	12	.	.	.
Cc1cccc(Nc2nc(NCc3ccco3)nc(N)c2[N+](=O)[O-])c1	0	96*	5	4	5	-12	-5%
CCc1ccc(CNCCNC(=O)c2ccco2)cc1	4	0	-4	7	3	-13	.
CO[C@@H]1CC[C@@H]2CCN(C)C(=O)C[C@H](c3ccccc3)CN(C)C(=O)c3cccc(C#N)c3OC[C@@H]1O2	.	.	.	1	.	.	.
CC(C)(C)c1cc[n+](C2=C([O-])c3ccccc3C(=O)/C2=N\S(=O)(=O)c2cccs2)cc1	2	62*	-10	33	-2	12	-6%
O=C(CCNC(=O)C1CCN(S(=O)(=O)c2ccc(F)cc2)CC1)NCc1ccc(F)cc1	2	-13	6	-2	-1	-5	.
SMILES	LEDGF integ inh	NSD2 inh	MBD2 inh	Casp6 inh	UHRF1 binding	TDP2 inh	AlphaScreen art
Cc1ccc(N2C(=O)N(CC(=O)Nc3cccc([N+](=O)[O-])c3C)C(=O)C2C)cc1 (stereo not drawn)	2	92*	1	0	0	6	-4%
O=C(C[C@@H]1C[C@@H]2c3cc(NC(=O)Nc4ccccc4)ccc3O[C@@H]2[C@H](CO)O1)NCCN1CCCCC1	.	.	.	0	.	.	.
O=C(NCc1ccc(F)cc1)C1CCCN1S(=O)(=O)c1ccccc1C(F)(F)F (stereo not drawn)	-2	137*	2	0	2	-4	-3%
N#Cc1c(NC(=O)c2ccncc2)sc2c1CCC2	.	57*	.	34	.	.	-5%
CCCCn1nnnc1-c1nc2ccccc2[nH]c1=O	1	.	-6	1	0	6	.
Cc1ccc(C(=O)C2CCN(S(=O)(=O)c3ccc(C(=O)O)cc3)CC2)cc1	-3	66*	4	.	6	-13	-5%
Cc1ccc(Cc2c(C3CCCCC3)nc3ccc(Br)cn23)cc1	-2	.	7	-3	15	8	.
COc1cc(SC)ccc1C(=O)NCC1CCCCC1	5	-2	4	0	-2	5	.
Cc1ccc(S(=O)(=O)N2CCC(NC(=O)c3cccnc3)CC2)cc1Cl	-3	63*	3	-1	1	3	-4%
Cc1c(N=NC2=C(O)CC(C)(C)CC2=O)c(=O)n(-c2ccccc2)n1C	2	96*	0	1	-1	6	-2%
CCc1ccc(NC(=O)CSc2nc3c(c(=O)n(C)c(=O)n3C)n2C)cc1	-4	.	-1	-2	-2	1	.
CC(C)(C)c1cc(CN2CCC(O)CC2)cc(C(C)(C)C)c1O	-1	-3	3	.	8	-6	.
Cn1c(=O)c2c(nc(CN3CCc4ccccc4C3)n2CCc2ccccc2)n(C)c1=O	.	69*	.	.	.	.	-4%
CCCc1cc(=O)n(-c2nc3ccccc3s2)[nH]1	0	79*	4	19	-4	5	1%
COc1ccc(C=C(c2nc3ccccc3s2)c2nc3ccccc3s2)cc1O	1	59*	0	.	-5	8	-10%
Cc1cc2ccccn2c1C(=S)NC(=O)c1ccccc1	6	55*	-14	3	-17	-8	10µM*
COc1cccc2c1N1C(=O)c3c(C(=O)O)cccc3C1CC2(C)C (stereo not drawn)	3	101*	-1	.	-1	-1	-1%
Cc1ccc(NC(=S)N(CCCN2CCN(C)CC2)Cc2cccs2)cc1C	-3	1	-1	-6	-2	1	.
O=C(Cc1cccs1)N/N=C/C=C\c1ccco1	7	4	10	34	0	3	.
